According to ChEMBL document CHEMBL3414569, “Amino acid modified xanthone derivatives: novel, highly promising membrane-active antimicrobials for multidrug-resistant Gram-positive bacterial infections” (J Med Chem, 2015):
Converted amounts (≈) assume the structure as drawn. The source made the active and inactive calls.

Assays:
Lipid bilayer [1] = experiment: Induction of vesicle leakage in DOPE/DOPG large unilamellar vesicles assessed as calcein release at 1/32 compound to lipid ratio by fluorescence assay; assay type: functional
In short: (§1)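 100 nm LUVs (DOPE/DOPG 75/25 or DOPC) made by film hydration in 80 mM calcein, 50 mM HEPES, 100 mM NaCl, 0.3 mM EDTA, pH 7.4. Then 7 freeze–thaw cycles, 15 extrusions and Sephadex G-50 clean-up. Compound added from DMF (<0.2%) at 50 μM final phospholipid. Fluorescence read at ex 490/em 520 nm for 30 min; 0.1% Triton X-100 set 100% lysis; three independent experiments.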

Staphylococcus aureus [2] = experiment: Antimicrobial activity against Staphylococcus aureus ATCC 29213 infected in mouse cornea infection model assessed as reduction in viable bacterial count at 0.3% solution applied topically 5 times/day dosed 1 day after infection relative to control; assay type: functional
In short: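 Mouse cornea given three superficial 1 mm scratches on one eye under ketamine/xylazine, then 10 μL of S. aureus ATCC 29213 suspension (1 × 10^8 CFU/mL in USP phosphate buffer) applied topically. Treated topically 5 times/day from day 1 postinfection; PBS negative control; 4 mice/group killed on days 1, 2 and 3. Corneas homogenized in 0.9% NaCl with 0.25% BSA, plated in duplicate on TSA (48 h, 35 °C); log10 CFU/cornea.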

Staphylococcus aureus [3] = experiment: Antimicrobial activity against epidemic methicillin resistant Staphylococcus aureus isolates by broth macrodilution method; assay type: functional
Streptococcus = experiment: Antimicrobial activity against Streptococcus isolates by broth macrodilution method; assay type: functional
Staphylococcus aureus [4] = experiment: Antimicrobial activity against methicillin resistant Staphylococcus aureus DM21455 in presence of 4% BSA by broth macrodilution method; assay type: functional
In short: (§2)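 MIC by CLSI broth macrodilution in Mueller Hinton broth, with BSA added to the bacterial suspension at a final 4% w/v. Inoculum was made by direct colony suspension from an 18−20 h tryptic soy agar plate.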

[5] = Selectivity index, ratio of HC50 for induction of hemolysis in New Zealand white rabbit RBC to MIC for Staphylococcus aureus DM4001
Staphylococcus aureus [6] = experiment: Antimicrobial activity against teicoplanin intermediate resistant Staphylococcus aureus isolates by broth macrodilution method; assay type: functional
[7] = Retention time of the compound; assay type: physicochemical
In short: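 Reverse-phase HPLC of 20 μL injections of a 10 μg/mL sample at 1 mL/min. Gradient: 5−55% ACN over 5 min, then 55−95% over 15 min.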

[8] = Selectivity index, ratio of HC50 for induction of hemolysis in New Zealand white rabbit RBC to MIC for Staphylococcus aureus DM21455
Staphylococcus aureus [9] = experiment: Antimicrobial activity against methicillin sensitive Staphylococcus aureus isolates by broth macrodilution method; assay type: functional
Bacillus cereus = experiment: Antimicrobial activity against Bacillus cereus ATCC 11778 by broth macrodilution method; assay type: functional
In short: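 CLSI broth macrodilution in Mueller Hinton broth. Inoculum was made by direct colony suspension from colonies on an 18−20 h tryptic soy agar plate. The value is the MIC.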

[10] = Selectivity index, ratio of HC50 for induction of hemolysis in New Zealand white rabbit RBC to MIC for Bacillus cereus ATCC 11778
Staphylococcus aureus [11] = experiment: Antimicrobial activity against multidrug resistant Staphylococcus aureus isolates by broth macrodilution method; assay type: functional
Staphylococcus aureus [12] = experiment: Antimicrobial activity against methicillin resistant Staphylococcus aureus DM21455 in absence of 4% BSA by broth macrodilution method; assay type: functional
In short: (§3)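 Broth macrodilution MIC in Mueller Hinton broth following CLSI guidelines. Inoculum was prepared by direct colony suspension from an 18−20 h tryptic soy agar plate.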

Enterococcus [13] = experiment: Antimicrobial activity against vancomycin-resistant Enterococcus isolates by broth macrodilution method; assay type: functional
Corynebacterium jeikeium = experiment: Antimicrobial activity against Corynebacterium jeikeium isolates by broth macrodilution method; assay type: functional
Mus musculus [14] = experiment: Toxicity in C57BL6 mouse eye assessed as inflammatory response at 3 mg/ml applied topically 5 times/day for 4 days by slit lamp biomicroscopy; assay type: organism-based; details: in vivo, topical_or_ocular, 96 h
In short: (§4)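 Three healthy wild-type C57BL6 mice (6−8 weeks) per treatment received 0.5, 1 or 3 mg/mL compound in 10 mM PBS. Applied topically to the eye 5 times/day for 4 days. Corneal clarity checked daily through day 4 by slit-lamp biomicroscopy; histological sections also inspected.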

Staphylococcus aureus [15] = experiment: Antimicrobial activity against Staphylococcus aureus DM4001 by broth macrodilution method; assay type: functional; in short: as §3
Staphylococcus aureus [16] = experiment: Antimicrobial activity against Staphylococcus aureus ATCC 29213 at 0.5 times MIC measured after 17 passages by multistep passage drug resistance selection study relative to wild type Staphylococcus aureus ATCC 29213 before passage; assay type: functional
In short: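 Multipassage selection in S. aureus ATCC29213 across an eight-concentration dilution series. Growth was read after 20−22 h. Bacteria growing at 0.5 × MIC were repassaged into a fresh series, 17 passages in total. Resistance was defined as a more than 4-fold rise over the initial MIC.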

[17] = system: Staphylococcus epidermidis; experiment: Antimicrobial activity against Staphylococcus epidermidis isolates by broth macrodilution method; assay type: functional
Staphylococcus aureus [18] = experiment: Antimicrobial activity against methicillin resistant Staphylococcus aureus DM09809R by broth macrodilution method; assay type: functional; in short: as §3
Lipid bilayer [19] = experiment: Induction of vesicle leakage in DOPC large unilamellar vesicles assessed as calcein release at 1/64 compound to lipid ratio by fluorescence assay
Staphylococcus aureus [20] = experiment: Antimicrobial activity against Staphylococcus aureus ATCC 29213 by broth macrodilution method; assay type: functional; in short: as §3
Staphylococcus aureus [21] = experiment: Antimicrobial activity against Staphylococcus aureus ATCC 29213 in presence of 4% BSA by broth macrodilution method; assay type: functional; in short: as §2
Lipid bilayer [22] = experiment: Induction of vesicle leakage in DOPE/DOPG large unilamellar vesicles assessed as calcein release at 1/16 compound to lipid ratio by fluorescence assay; assay type: functional; in short: as §1
Enterococcus [23] = experiment: Antimicrobial activity against vancomycin-sensitive Enterococcus isolates by broth macrodilution method; assay type: functional
Staphylococcus aureus [24] = experiment: Antimicrobial activity against methicillin resistant Staphylococcus aureus DM21455 by broth macrodilution method; assay type: functional; in short: as §3
Staphylococcus aureus [25] = experiment: Antimicrobial activity against vancomycin-intermediate sensitive Staphylococcus aureus isolates by broth macrodilution method; assay type: functional
Staphylococcus aureus [26] = experiment: Antimicrobial activity against methicillin resistant Staphylococcus aureus isolates by broth macrodilution method; assay type: functional
Mus musculus [27] = experiment: Toxicity in C57BL6 mouse eye assessed as induction of toxicity related clinical signs at 3 mg/ml applied topically 5 times/day for 4 days; assay type: organism-based; details: in vivo, topical_or_ocular, 96 h; in short: as §4
[28] = Induction of hemolysis in New Zealand white rabbit RBC after 1 hr; assay type: cell-based, Oryctolagus cuniculus, Erythrocyte; details: New Zealand white, red blood cells (RBC)
In short: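 Fresh red blood cells isolated from New Zealand white rabbits. Lysis measured over a compound concentration series; HC50 taken as the concentration lysing 50% of RBCs.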

Lipid bilayer [29] = experiment: Induction of vesicle leakage in DOPE/DOPG large unilamellar vesicles assessed as calcein release at 1/64 compound to lipid ratio by fluorescence assay; assay type: functional; in short: as §1
Mus musculus [30] = experiment: Toxicity in C57BL6 mouse eye assessed as effect on corneal clarity at 3 mg/ml applied topically 5 times/day for 4 days by slit lamp biomicroscopy; assay type: organism-based, Cornea; details: in vivo, topical_or_ocular, 96 h; in short: as §4
Lipid bilayer [31] = experiment: Induction of vesicle leakage in DOPC large unilamellar vesicles assessed as calcein release at 1/16 compound to lipid ratio by fluorescence assay; assay type: functional; in short: as §1
Staphylococcus aureus [32] = experiment: Antimicrobial activity against Staphylococcus aureus ATCC 29213 in absence of 4% BSA by broth macrodilution method; assay type: functional; in short: as §3
Mus musculus [33] = experiment: Toxicity in C57BL6 mouse eye assessed as effect on wound closure at 3 mg/ml applied topically 5 times/day for 4 days by slit lamp biomicroscopy; assay type: organism-based; details: in vivo, topical_or_ocular, 96 h
[34] = Selectivity index, ratio of HC50 for induction of hemolysis in New Zealand white rabbit RBC to MIC for Staphylococcus aureus DM09809R
Listeria monocytogenes = experiment: Antimicrobial activity against Listeria monocytogenes isolates by broth macrodilution method; assay type: functional

## COC(=O)C(CCCNC(=N)N)NC(=O)C(CCCNC(=N)N)NC(=O)COc1cc2oc3cc(OCC(=O)NC(CCCNC(=N)N)C(=O)NC(CCCNC(=N)N)C(=O)OC)c(OC)c(CC=C(C)C)c3c(=O)c2c(O)c1CC=C(C)C (stereo not drawn)
Lipid bilayer [1]
  Activity: 67.9%
Staphylococcus aureus [2]
  inhibition (INH): 99.9%
Staphylococcus aureus [3]
  MIC: 2 µg/mL (≈ 1.7 µM)
Streptococcus
  MIC: 2 µg/mL (≈ 1.7 µM)
Staphylococcus aureus [4]
  MIC: 12.5 µg/mL
[5]
  Selectivity Index: 92
Staphylococcus aureus [6]
  MIC: 2 µg/mL (≈ 1.7 µM)
[7]
  Retention_time: 6.49 min
[8]
  Selectivity Index: 92
Staphylococcus aureus [9]
  MIC: 2 µg/mL (≈ 1.7 µM)
Bacillus cereus
  MIC: 3 µg/mL (≈ 2.54 µM)
[10]
  Selectivity Index: 92
Staphylococcus aureus [11]
  MIC: 2 µg/mL (≈ 1.7 µM)
Staphylococcus aureus [12]
  MIC: 1.56 µg/mL (≈ 1.32 µM)
Enterococcus [13]
  MIC: 1 µg/mL (≈ 0.848 µM)
Corynebacterium jeikeium
  MIC: 2 µg/mL (≈ 1.7 µM)
Mus musculus [14]
  Activity: Non-toxic
Staphylococcus aureus [15]
  MIC: 0.5 µg/mL (≈ 0.424 µM)
Staphylococcus aureus [16]
  Activity: Active
[17]
  MIC: 2 µg/mL (≈ 1.7 µM)
Staphylococcus aureus [18]
  MIC: 3 µg/mL (≈ 2.54 µM)
Lipid bilayer [19]
  Activity: < 15%
Staphylococcus aureus [20]
  MIC: 2 µg/mL (≈ 1.7 µM)
Staphylococcus aureus [21]
  MIC: 12.5 µg/mL
Lipid bilayer [22]
  Activity: 99.2%
Enterococcus [23]
  MIC: 2 µg/mL (≈ 1.7 µM)
Staphylococcus aureus [24]
  MIC: 2 µg/mL (≈ 1.7 µM)
Staphylococcus aureus [25]
  MIC: 2 µg/mL (≈ 1.7 µM)
Staphylococcus aureus [26]
  MIC: 2 µg/mL (≈ 1.7 µM)
Mus musculus [27]
  Activity: Non-toxic
[28]
  HC50 at 1 h: 277 µg/mL
Lipid bilayer [29]
  Activity: 24.6%
Mus musculus [30]
  Activity: Non-toxic
Lipid bilayer [31]
  Activity: < 15%
Staphylococcus aureus [32]
  MIC: 3.12 µg/mL (≈ 2.65 µM)
Mus musculus [33]
  Activity: Non-toxic
[34]
  Selectivity Index: 92
Listeria monocytogenes
  MIC: 2 µg/mL (≈ 1.7 µM)
